Test results reported in ChEMBL document CHEMBL3774372, “Design, physico-chemical properties and biological evaluation of some new N-[(phenoxy)alkyl]- and N-{2-[2-(phenoxy)ethoxy]ethyl}aminoalkanols as anticonvulsant agents” (Bioorg Med Chem, 2016).
The source made the active and inactive calls. The rule behind the calls is not given here.

Columns and labels:
Rattus norvegicus [1] = assay: Anticonvulsant activity in rat assessed as protection against maximal electric shock-induced seizures at 30 mg/kg, ip measured after 0.5 hrs; type: functional, organism-based
In short: (§1)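 Rats dosed ip or orally as 0.5% methylcellulose suspension; maximal electroshock at listed time. Protection = abolition of hindlimb tonic extension; 4 rats per group, scored protected/tested.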

Rattus norvegicus [2] = assay: Anticonvulsant activity in rat assessed as protection against maximal electric shock-induced seizures at 30 mg/kg, po measured after 4 hrs; type: functional, organism-based; in short: as §1
Rattus norvegicus [3] = assay: Anticonvulsant activity in rat assessed as protection against maximal electric shock-induced seizures at 30 mg/kg, po measured after 2 hrs; type: functional, organism-based; in short: as §1
Rattus norvegicus [4] = assay: Anticonvulsant activity in rat assessed as protection against maximal electric shock-induced seizures at 30 mg/kg, po measured after 0.5 hrs; type: functional, organism-based; in short: as §1
Rattus norvegicus [5] = assay: Anticonvulsant activity in rat assessed as protection against maximal electric shock-induced seizures at 30 mg/kg, ip measured after 2 hrs; type: functional, organism-based; in short: as §1
[6] = target: Adenosine receptor A1 (Homo sapiens) (UniProt P30542); assay: Displacement of [3H]DPCPX from human recombinant adenosine A1 receptor expressed in CHO cells at 10^-5 M; type: cell-based
In short: (§2)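 Radioligand binding screen run at a single test concentration of 10^-5 M. Each target used its stated receptor source (human recombinant CHO or HEK-293 cells, endogenous cell lines, or rat tissue membranes) with the listed radioligand.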

Mus musculus [7] = assay: Anticonvulsant activity in mouse assessed as protection against 6 Hz psychomotor seizure at 20 mg/kg, ip after […]; type: functional, organism-based
[8] = target: Neuropeptide Y receptor type 2 (Homo sapiens) (UniProt P49146); assay: Displacement of [125I]peptide YY from neuropeptide Y2 receptor in human KAN-TS cells at 10^-5 M; type: cell-based; in short: as §2
Rattus norvegicus [9] = assay: Anticonvulsant activity in pilocarpine-induced status epilepticus Sprague-Dawley rat model at 100 mg/kg, ip after 0.5 hrs during post stage 3 seizure; type: functional, organism-based
In short: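 Rats given pilocarpine 50 mg/kg ip and observed to first convulsive seizure (Racine stage 3–5, time zero); test drug then given ip in 0.5% methylcellulose. Efficacy = halting further stage 3–5 convulsive seizures; scored protected/tested, time after first stage 3 seizure.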

Mus musculus [10] = assay: Anticonvulsant activity in mouse assessed as protection against 6 Hz psychomotor seizure at 50 mg/kg, ip after 2 hrs; type: functional, organism-based
In short: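 Suspension in 0.5% methylcellulose given ip to mice; corneal stimulation with 0.2 ms monopolar rectangular pulses at 6 Hz for 3 s from a constant current device, mice restrained then released to observation cage. Protected if normal exploratory behaviour resumed within 10 s of stimulation. Scored as protected/tested, 4 mice per group.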

Mus musculus [11] = assay: AUC (0 to infinity) in CD1 mouse plasma at 1 mg/kg, iv measured up to 240 mins by LC/ESI-MS/MS analysis; type: ADME, organism-based; parameters: dose 1 mg/kg, time infinity, route intravenous; conditions: in vivo, 4 h
Mus musculus [12] = assay: Analgesic activity in mouse assessed as reduction in AUC of formalin-induced licking time during acute phase at 13 mg/kg, ip relative to control; type: functional
In short: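 Formalin injected into a mouse hindlimb; total licking time taken as pain intensity. Compound given ip at 13 mg/kg as a suspension in 0.5% methylcellulose; vehicle-only animals served as controls.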

[13] = Ratio of drug level in brain to plasma in CD1 mouse at 12.92 mg/kg, ip administered as single dose measured after 120 mins by LC/ESI-MS/MS analysis; type: ADME, organism-based; conditions: brain and plasma, read-out: BPR
[14] = Cmax in CD1 mouse brain at 12.92 mg/kg, ip measured up to 240 mins by LC/ESI-MS/MS analysis; type: ADME, organism-based; parameters: dose 12.92 mg/kg, route intraperitoneal
Vibrio harveyi [15] = assay: Mutagenicity in Vibrio harveyi BB7XM assessed as number of colonies after 48 hrs (reference value: 14 no_unit); type: ADME, organism-based; conditions: in vivo
In short: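 Vibrio harveyi mutagenicity test: test compound was added to exponentially growing cultures (A600 = 0.1, 30 °C) and grown to OD600 0.3–0.4. Then 5 × 10^6 cells were plated on BOSS agar with neomycin (final 100 µg/mL) and incubated 48 h at 30 °C. Neomycin-resistant colonies were counted. Triplicate; controls were water, DMSO and NQNO 40 ng/mL.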

Mus musculus [16] = assay: Tmax in CD1 mouse plasma at 12.92 mg/kg, ig measured up to 240 mins by LC/ESI-MS/MS analysis; type: ADME, organism-based; conditions: in vivo, po, 4 h
[17] = MRT in CD1 mouse plasma at 12.92 mg/kg, ig measured up to 240 mins by LC/ESI-MS/MS analysis; type: ADME, organism-based; conditions: po
Mus musculus [18] = assay: Anticonvulsant activity in ip dosed mouse assessed as protection against maximal electric shock-induced seizures measured after […]; type: functional
[19] = Ratio of drug level in brain to plasma in CD1 mouse at 12.92 mg/kg, ip administered as single dose measured after 15 mins by LC/ESI-MS/MS analysis; type: ADME, organism-based; conditions: brain and plasma, read-out: BPR
Vibrio harveyi [20] = assay: Antimutagenic activity against Vibrio harveyi BB7M assessed as inhibition of NQNO-induced mutagenicity after 48 hrs; type: functional
In short: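 V. harveyi cultures grown exponentially to A600 0.1 at 30 °C, exposed to test compound for 15 min, then to NQNO, and grown on to A600 0.3–0.4. 5 × 10⁶ cells plated on BOSS agar with neomycin (100, final). Neomycin-resistant colonies counted after 48 h at 30 °C. Result given as % inhibition of NQNO mutagenicity; three independent repeats.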

Mus musculus [21] = assay: Cmax in CD1 mouse plasma at 12.92 mg/kg, ig measured up to 240 mins by LC/ESI-MS/MS analysis; type: ADME, organism-based; parameters: dose 12.92 mg/kg, route […]; conditions: in vivo, po, 4 h
Mus musculus [22] = assay: Half life in CD1 mouse plasma at 12.92 mg/kg, ip measured up to 240 mins by LC/ESI-MS/MS analysis; type: ADME, organism-based; conditions: in vivo, 4 h

Adenosine receptor A1 (Homo sapiens), sequence (P30542 whole entry): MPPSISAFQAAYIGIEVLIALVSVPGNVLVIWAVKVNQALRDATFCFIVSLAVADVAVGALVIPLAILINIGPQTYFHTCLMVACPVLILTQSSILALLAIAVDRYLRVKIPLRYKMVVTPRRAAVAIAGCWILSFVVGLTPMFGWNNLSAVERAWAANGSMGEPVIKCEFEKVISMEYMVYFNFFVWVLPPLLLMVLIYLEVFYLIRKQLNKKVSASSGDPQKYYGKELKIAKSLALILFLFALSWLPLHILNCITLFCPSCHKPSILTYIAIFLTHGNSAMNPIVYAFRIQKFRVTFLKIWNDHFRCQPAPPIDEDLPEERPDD
Neuropeptide Y receptor type 2 (Homo sapiens), sequence (P49146 whole entry): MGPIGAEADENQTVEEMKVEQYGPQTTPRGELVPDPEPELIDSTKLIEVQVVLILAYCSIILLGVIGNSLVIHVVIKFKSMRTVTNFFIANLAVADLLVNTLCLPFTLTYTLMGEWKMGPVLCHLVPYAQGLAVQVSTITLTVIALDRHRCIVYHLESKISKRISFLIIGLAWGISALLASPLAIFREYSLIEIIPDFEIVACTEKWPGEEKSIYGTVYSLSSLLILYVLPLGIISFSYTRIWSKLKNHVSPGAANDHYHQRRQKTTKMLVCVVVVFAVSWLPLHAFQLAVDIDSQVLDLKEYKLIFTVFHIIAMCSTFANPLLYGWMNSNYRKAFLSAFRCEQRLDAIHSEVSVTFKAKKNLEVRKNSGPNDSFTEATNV

Cc1cccc(C)c1OCCOCCN[C@@H](C)CO
Activity (Rattus norvegicus [1]): Active
Activity (Rattus norvegicus [2]): inactive
Activity (Rattus norvegicus [3]): inactive
Activity (Rattus norvegicus [4]): inactive
Activity (Rattus norvegicus [5]): inactive
inhibition [6]: -6.9%
Activity (Mus musculus [7]): inactive

Cc1cccc(C)c1OCCOCCN[C@H](C)CO
inhibition [8]: -5.1%
Activity (Rattus norvegicus [9]): inactive
Activity (Mus musculus [10]): inactive

Cc1cccc(C)c1OCCOCCN[C@H](C)CO.Cl
AUC (Mus musculus [11]): 1030 ng·h/mL
inhibition in vivo at 13 mg/kg (Mus musculus [12]): 54.9%
Kp at 2 h [13]: 2.86
Cmax [14]: 2360 ng/mL
Activity (Vibrio harveyi [15]): 18
Tmax (Mus musculus [16]): 5 min
MRT [17]: 40.3 min
ED50 (Mus musculus [18]): 12.9 mg/kg
Kp at […] [19]: 2.55
inhibition (INH) (Vibrio harveyi [20]): 69%
Cmax (Mus musculus [21]): 950 ng/mL
t1/2 (Mus musculus [22]): 77.2 min
